Data published in ChEMBL document CHEMBL2057149 (J Med Chem, 2012).
Active and inactive are the calls of the source. The rule behind the calls is not given here.

How the values were obtained:
Aorta = test: Antiangiogenic activity in Sprague-Dawley rat aorta assessed as inhibition of tube formation dosed daily at 10 uM measured up to 8 days by matrigel assay; type: functional
How it was run: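 Aortas from 6–10-week Sprague–Dawley rats were cut into 1 mm rings, bisected and embedded in Matrigel. Cultured in EBM-2 with 2% FCS and supplements except heparin, without exogenous growth factors. Compound was usually given at two concentrations within 1–50 μM from 10 mM PBS stocks, replenished every 48 h. Microvessels were scored 0–5 up to 8 days by two independent investigators.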

[1] = target: Fibroblast growth factor 2 (Homo sapiens, UniProt P09038); test: Binding affinity to FGF-2 by surface plasmon resonance assay
How it was run: (§1)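 Solution-affinity SPR on heparin-coated CM4 chips. FGF-1 measured in HBS-EP (10 mM HEPES pH 7.4, 150 mM NaCl, 3.0 mM EDTA, 0.005% polysorbate 20); FGF-2 measured in HBS-EP with 300 mM NaCl. Kd is the average of at least duplicate measurements ± SD.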

HUVEC [2] = test: Antiangiogenic activity in VEGF-stimulated HUVEC cells after 72 hrs by CellTiter assay; type: functional, cell-based; details: Homo sapiens
HUVEC [3] = test: Antiangiogenic activity in FGF2-stimulated HUVEC cells after 72 hrs by CellTiter assay; type: functional, cell-based; details: Homo sapiens
[4] = target: Fibroblast growth factor 1 (Homo sapiens, UniProt P05230); test: Binding affinity to FGF-1 by surface plasmon resonance assay; how it was run: as §1
Plasma [5] = test: Anticoagulant activity in pooled human plasma assessed as prolongation of the recalcification time at 0.1 mg/ml by Heptest assay; type: ADME, cell-free
How it was run: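 Heptest clotting time in pooled normal human plasma; normal range 13–20 s. Values are the mean of two determinations.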

HMVEC [6] = test: Antiangiogenic activity in FGF2-stimulated HMVEC cells after 72 hrs by CellTiter assay; type: functional, cell-based; details: Homo sapiens
HMVEC [7] = test: Antiangiogenic activity in VEGF-stimulated HMVEC cells after 72 hrs by CellTiter assay; type: functional, cell-based; details: Homo sapiens
Heparanase = target: T1, Heparanase (Homo sapiens, UniProt Q9Y251); test: Inhibition of human recombinant heparanase after 2 to 24 hrs by WST1 dye based fondaparinux assay
T1 sequence (Q9Y251 whole entry): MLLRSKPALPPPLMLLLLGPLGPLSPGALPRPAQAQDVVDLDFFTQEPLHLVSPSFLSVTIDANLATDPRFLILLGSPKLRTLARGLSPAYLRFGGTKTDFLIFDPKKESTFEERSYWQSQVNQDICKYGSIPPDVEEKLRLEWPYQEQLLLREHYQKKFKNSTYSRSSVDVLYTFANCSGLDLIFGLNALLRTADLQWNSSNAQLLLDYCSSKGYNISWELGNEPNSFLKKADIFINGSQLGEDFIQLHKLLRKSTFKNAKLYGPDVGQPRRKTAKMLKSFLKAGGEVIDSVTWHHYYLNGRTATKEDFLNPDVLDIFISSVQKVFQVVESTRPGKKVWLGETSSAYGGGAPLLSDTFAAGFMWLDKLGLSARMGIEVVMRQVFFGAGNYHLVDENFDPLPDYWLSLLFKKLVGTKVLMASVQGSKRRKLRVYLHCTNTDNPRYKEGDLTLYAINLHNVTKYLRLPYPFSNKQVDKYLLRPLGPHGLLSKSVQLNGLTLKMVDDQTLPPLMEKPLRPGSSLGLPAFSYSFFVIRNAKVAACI

HUVEC [8] = test: Antiangiogenic activity in FGF1-stimulated HUVEC cells after 72 hrs by CellTiter assay; type: functional, cell-based; details: Homo sapiens
HMVEC [9] = test: Antiangiogenic activity in FGF1-stimulated HMVEC cells after 72 hrs by CellTiter assay; type: functional, cell-based; details: Homo sapiens
Plasma [10] = test: Anticoagulant activity in pooled human plasma assessed as activated partial thromboplastin time at 0.1 mg/ml; type: ADME, cell-free
How it was run: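 APTT of pooled normal human plasma measured with compound at 0–100 μg/mL in PBS on a ball coagulameter, using unfractionated heparin as the reference. Normal range 26–36 s; coefficient of variation 2% at 36 s and 5–7% at 90 s or above. Values are the mean of two determinations.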

[11] = target: Vascular endothelial growth factor A (Homo sapiens) (UniProt P15692); test: Binding affinity to VEGF by surface plasmon resonance assay
HUVEC [12] = test: Antiangiogenic activity in HUVEC cells assessed as inhibition of tube formation at 10 uM after 18 hrs by matrigel assay; type: functional; details: Homo sapiens
How it was run: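 HUVECs (passage 4 or 5, 70–80% confluent) suspended at 4 × 10⁵/mL in EGM2 with all supplements except heparin, mixed 1:1 with compound (final 10, 50 or 100 μM) in triplicate. Plated on growth factor-reduced Matrigel for 18 h. Branching nodes joining ≥3 tubules counted manually by phase-contrast microscopy. Reported as % inhibition versus untreated cells.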

Fibroblast growth factor 1, sequence (P05230 whole entry): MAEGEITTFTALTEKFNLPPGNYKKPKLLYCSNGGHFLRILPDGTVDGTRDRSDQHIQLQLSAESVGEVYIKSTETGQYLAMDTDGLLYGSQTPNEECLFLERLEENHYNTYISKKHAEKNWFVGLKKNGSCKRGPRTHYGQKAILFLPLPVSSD
Fibroblast growth factor 2, sequence (P09038 143-288 limits assumed): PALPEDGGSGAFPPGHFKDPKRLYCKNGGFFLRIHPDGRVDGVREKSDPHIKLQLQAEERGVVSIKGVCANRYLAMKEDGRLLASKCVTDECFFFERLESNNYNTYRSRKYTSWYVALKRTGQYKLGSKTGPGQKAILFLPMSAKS

SMILES | inhibition (INH) (Aorta) [%] | Kd [1] [nM] | IC50 (HUVEC [2]) [nM] | IC50 (HUVEC [3]) [nM] | Kd [4] [nM] | Time (Plasma [5]) [s] | Activity (HMVEC [6]) | Activity (HMVEC [7]) | Ki (Heparanase) [nM] | IC50 (HUVEC [8]) [nM] | Activity (HMVEC [9]) | APTT (Plasma [10]) [s] | Kd [11] [nM] | inhibition at 10 µM (HUVEC [12]) [%]
CC(C)CCC[C@@H](C)[C@H]1CC[C@H]2[C@@H]3CC[C@H]4C[C@@H](OCc5cn([C@@H]6O[C@H](COS(=O)(=O)[O-])[C@@H](O[C@H]7O[C@H](COS(=O)(=O)[O-])[C@@H](O[C@H]8O[C@H](COS(=O)(=O)[O-])[C@@H](O[C@H]9O[C@H](COS(=O)(=O)[O-])[C@@H](OS(=O)(=O)[O-])[C@H](OS(=O)(=O)[O-])[C@H]9OS(=O)(=O)[O-])[C@H](OS(=O)(=O)[O-])[C@H]8OS(=O)(=O)[O-])[C@H](OS(=O)(=O)[O-])[C@H]7OS(=O)(=O)[O-])[C@H](OS(=O)(=O)[O-])[C@H]6OS(=O)(=O)[O-])nn5)CC[C@]4(C)[C@H]3CC[C@]12C.[Na+].[Na+].[Na+].[Na+].[Na+].[Na+].[Na+].[Na+].[Na+].[Na+].[Na+].[Na+].[Na+] | >80 | 390 | 2200 | 640 | 9.7 | 45.5 | Active | Active | 3.7 | 2300 | Active | 104 | 95 | –
CCCCCCCCCCCCCCCCCC(=O)NCCCO[C@@H]1O[C@H](COS(=O)(=O)[O-])[C@@H](O[C@H]2O[C@H](COS(=O)(=O)[O-])[C@@H](O[C@H]3O[C@H](COS(=O)(=O)[O-])[C@@H](O[C@H]4O[C@H](COS(=O)(=O)[O-])[C@@H](OS(=O)(=O)[O-])[C@H](OS(=O)(=O)[O-])[C@H]4OS(=O)(=O)[O-])[C@H](OS(=O)(=O)[O-])[C@H]3OS(=O)(=O)[O-])[C@H](OS(=O)(=O)[O-])[C@H]2OS(=O)(=O)[O-])[C@H](OS(=O)(=O)[O-])[C@H]1OS(=O)(=O)[O-].[Na+].[Na+].[Na+].[Na+].[Na+].[Na+].[Na+].[Na+].[Na+].[Na+].[Na+].[Na+].[Na+] | – | – | – | 800 | – | 32.2 | Active | Active | – | – | Active | 65.8 | 14 | > 80
CCCCCCCCCCCCCCCCCC(=O)NCCCO[C@H]1O[C@H](COS(=O)(=O)[O-])[C@@H](OS(=O)(=O)[O-])[C@H](OS(=O)(=O)[O-])[C@@H]1O[C@H]1O[C@H](COS(=O)(=O)[O-])[C@@H](OS(=O)(=O)[O-])[C@H](O[C@H]2O[C@H](COS(=O)(=O)[O-])[C@@H](OS(=O)(=O)[O-])[C@H](O[C@H]3O[C@H](COS(=O)(=O)[O-])[C@@H](OS(=O)(=O)[O-])[C@H](OS(=O)(=O)[O-])[C@@H]3OS(=O)(=O)[O-])[C@@H]2OS(=O)(=O)[O-])[C@@H]1OS(=O)(=O)[O-].[Na+].[Na+].[Na+].[Na+].[Na+].[Na+].[Na+].[Na+].[Na+].[Na+].[Na+].[Na+].[Na+] | – | 108 | 600 | 700 | 0.44 | 24.5 | Active | Active | 6 | 1540 | Active | 68.1 | 40 | > 80
CC(C)CCC[C@@H](C)[C@H]1CC[C@H]2[C@@H]3CC[C@H]4C[C@@H](O[C@H]5O[C@H](COS(=O)(=O)[O-])[C@@H](OS(=O)(=O)[O-])[C@H](OS(=O)(=O)[O-])[C@@H]5O[C@H]5O[C@H](COS(=O)(=O)[O-])[C@@H](OS(=O)(=O)[O-])[C@H](O[C@H]6O[C@H](COS(=O)(=O)[O-])[C@@H](OS(=O)(=O)[O-])[C@H](O[C@H]7O[C@H](COS(=O)(=O)[O-])[C@@H](OS(=O)(=O)[O-])[C@H](OS(=O)(=O)[O-])[C@@H]7OS(=O)(=O)[O-])[C@@H]6OS(=O)(=O)[O-])[C@@H]5OS(=O)(=O)[O-])CC[C@]4(C)[C@H]3CC[C@]12C.[Na+].[Na+].[Na+].[Na+].[Na+].[Na+].[Na+].[Na+].[Na+].[Na+].[Na+].[Na+].[Na+] | >80 | 160 | 1200 | 800 | 0.6 | 28 | Active | Active | 5.8 | 1290 | Active | 94 | 22 | > 80
CC(=O)O[C@H]1C[C@H]2[C@@H](CC[C@H]3C[C@@H](OS(=O)(=O)[O-])CC[C@@]32C)[C@@H]2CC[C@H]([C@H](C)CCC(=O)N[C@@H]3O[C@H](COS(=O)(=O)[O-])[C@@H](O[C@H]4O[C@H](COS(=O)(=O)[O-])[C@@H](O[C@H]5O[C@H](COS(=O)(=O)[O-])[C@@H](O[C@H]6O[C@H](COS(=O)(=O)[O-])[C@@H](OS(=O)(=O)[O-])[C@H](OS(=O)(=O)[O-])[C@H]6OS(=O)(=O)[O-])[C@H](OS(=O)(=O)[O-])[C@H]5OS(=O)(=O)[O-])[C@H](OS(=O)(=O)[O-])[C@H]4OS(=O)(=O)[O-])[C@H](OS(=O)(=O)[O-])[C@H]3OS(=O)(=O)[O-])[C@@]12C.[Na+].[Na+].[Na+].[Na+].[Na+].[Na+].[Na+].[Na+].[Na+].[Na+].[Na+].[Na+].[Na+].[Na+] | – | 50 | > 50000 | > 50000 | 1.25 | 26.8 | Active | Active | 20 | > 50000 | Active | 41 | 7.95 | –
CC(C)CCC[C@@H](C)[C@H]1CC[C@H]2[C@@H]3CC[C@H]4C[C@@H](OCc5cn(CCCO[C@H]6O[C@H](COS(=O)(=O)[O-])[C@@H](OS(=O)(=O)[O-])[C@H](O[C@H]7O[C@H](COS(=O)(=O)[O-])[C@@H](OS(=O)(=O)[O-])[C@H](O[C@H]8O[C@H](COS(=O)(=O)[O-])[C@@H](OS(=O)(=O)[O-])[C@H](OS(=O)(=O)[O-])[C@@H]8OS(=O)(=O)[O-])[C@@H]7OS(=O)(=O)[O-])[C@@H]6OS(=O)(=O)[O-])nn5)CC[C@]4(C)[C@H]3CC[C@]12C.[Na+].[Na+].[Na+].[Na+].[Na+].[Na+].[Na+].[Na+].[Na+].[Na+] | – | 474 | 1400 | 1200 | 14.3 | 26.4 | Active | Active | 8.4 | 2610 | Active | 71.4 | 260 | –
